# Laboratory results as given in ChEMBL document CHEMBL1914346, “Discovery and synthesis of novel substituted benzocoumarins as orally active lipid modulating agents” (Bioorg Med Chem Lett, 2011).
# Assays:
# [1] = system: Syrian golden hamster; assay: Antidyslipidemic activity in high fat diet-fed dyslipidemic syrian golden hamster model assessed as decrease in serum triglyceride level at 10 mg/kg, po administered once daily for 7 days relative to vehicle treated control; assay type: functional, Mesocricetus auratus; parameters: scale not given: the % may be the effect or the level left
# Method in brief: (§1)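 Male Golden Syrian hamsters, 12 weeks old, 110 ± 10 g, eight per group, fed high-fat diet plus fructose daily on days 1–10. Oral dosing once daily on days 4–10 in 0.1% gum acacia; HFD-fed vehicle animals served as controls. After the last dose, retro-orbital blood was taken into EDTA and plasma lipids were measured enzymatically on an autoanalyzer. Results are % change versus HFD controls; t-test/ANOVA, p<0.05.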
# [2] = system: Syrian golden hamster; assay: Antidyslipidemic activity in high fat diet-fed dyslipidemic syrian golden hamster model assessed as increase in serum HDL level at 10 mg/kg, po administered once daily for 7 days relative to vehicle treated control; assay type: functional, Mesocricetus auratus; method in brief: as §1
# [3] = system: Syrian golden hamster; assay: Antidyslipidemic activity in high fat diet-fed dyslipidemic syrian golden hamster model assessed as increase in serum ratio of serum HDL/total cholesterol level at 10 mg/kg, po administered once daily for 7 days relative to vehicle treated control; assay type: functional, Mesocricetus auratus; method in brief: as §1
# [4] = Antioxidant activity assessed as trolox equivalent by TEAC assay; assay type: functional
# [5] = system: Syrian golden hamster; assay: Antidyslipidemic activity in high fat diet-fed dyslipidemic syrian golden hamster model assessed as decrease in serum total cholesterol level at 10 mg/kg, po administered once daily for 7 days relative to vehicle treated control; assay type: functional, Mesocricetus auratus; parameters: scale not given: the % may be the effect or the level left; method in brief: as §1
# [6] = system: Syrian golden hamster; assay: Toxicity in syrian golden hamster; assay type: organism-based, Mesocricetus auratus; settings: in vivo
# Method in brief: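 HFD-fed male Golden Syrian hamsters, eight per group, dosed orally at 10 mg/kg once daily for 7 days in 0.1% gum acacia. Body weight was recorded daily and food intake was monitored, then compared with HFD vehicle controls.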
# [7] = system: Syrian golden hamster; assay: Antidyslipidemic activity in high fat diet-fed dyslipidemic syrian golden hamster model assessed as decrease in serum LDL level at 10 mg/kg, po administered once daily for 7 days relative to vehicle treated control; assay type: functional, Mesocricetus auratus; parameters: scale not given: the % may be the effect or the level left; method in brief: as §1
# [8] = target: T1, 3-hydroxy-3-methylglutaryl-coenzyme A reductase (Homo sapiens) (UniProt P04035); assay: Inhibition of HMG-CoA reductase using HMG-CoA as substrate at 5 uM
# T1 sequence (whole entry): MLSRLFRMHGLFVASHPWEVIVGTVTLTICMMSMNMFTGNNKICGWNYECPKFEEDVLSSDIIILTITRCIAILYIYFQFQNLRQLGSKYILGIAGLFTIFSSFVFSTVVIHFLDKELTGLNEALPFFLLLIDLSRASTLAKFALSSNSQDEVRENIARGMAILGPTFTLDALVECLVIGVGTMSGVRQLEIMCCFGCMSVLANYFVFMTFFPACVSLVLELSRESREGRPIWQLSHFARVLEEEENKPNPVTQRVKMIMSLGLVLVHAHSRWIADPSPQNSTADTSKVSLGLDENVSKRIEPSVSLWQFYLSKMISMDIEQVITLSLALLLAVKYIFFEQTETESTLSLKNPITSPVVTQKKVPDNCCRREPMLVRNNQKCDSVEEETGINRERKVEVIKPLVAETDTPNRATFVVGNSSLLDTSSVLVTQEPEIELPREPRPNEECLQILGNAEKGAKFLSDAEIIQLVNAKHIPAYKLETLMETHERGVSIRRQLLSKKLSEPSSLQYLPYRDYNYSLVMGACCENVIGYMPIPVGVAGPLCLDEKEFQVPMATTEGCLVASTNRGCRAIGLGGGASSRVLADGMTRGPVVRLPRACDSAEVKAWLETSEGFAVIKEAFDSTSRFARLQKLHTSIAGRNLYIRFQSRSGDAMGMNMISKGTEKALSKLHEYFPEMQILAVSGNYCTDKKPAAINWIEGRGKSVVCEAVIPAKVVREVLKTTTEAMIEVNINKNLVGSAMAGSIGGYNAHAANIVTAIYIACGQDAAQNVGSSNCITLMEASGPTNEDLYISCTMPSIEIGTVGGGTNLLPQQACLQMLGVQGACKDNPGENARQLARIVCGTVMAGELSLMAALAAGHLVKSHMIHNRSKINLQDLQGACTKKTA
# Method in brief: (§2)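 HMG-CoA reductase kit assay using supplied HMGR enzyme, HMG-CoA substrate, NADPH and assay buffer. Test concentrations were 5, 10, 25, 50 and 100 µM, with % inhibition recorded at each.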
# [9] = target: T1, 3-hydroxy-3-methylglutaryl-coenzyme A reductase (Homo sapiens); assay: Inhibition of HMG-CoA reductase using HMG-CoA as substrate at 100 uM; method in brief: as §2
# [10] = system: Syrian golden hamster; assay: Antidyslipidemic activity in high fat diet-fed dyslipidemic syrian golden hamster model assessed as increase in serum ratio of HDL/total cholesterol level at 10 mg/kg relative to vehicle treated control; assay type: functional, Mesocricetus auratus
# Method in brief: (§3)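 Dose-response run on a separate set of high-fat/fructose-fed male Golden Syrian hamsters given oral doses of 2.5, 5, 10 and 25 mg/kg. Plasma TC, TG, HDL-C and LDL-C were measured by standard enzymatic methods on a clinical autoanalyzer. HDL/TC ratio was calculated. Results are % change relative to HFD-fed vehicle (gum acacia) controls.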
# [11] = system: Syrian golden hamster; assay: Antidyslipidemic activity in high fat diet-fed dyslipidemic syrian golden hamster model assessed as decrease in serum triglyceride level at 10 mg/kg relative to vehicle treated control; assay type: functional, Mesocricetus auratus; parameters: scale not given: the % may be the effect or the level left; method in brief: as §3
# [12] = system: Syrian golden hamster; assay: Antidyslipidemic activity in high fat diet-fed dyslipidemic syrian golden hamster model assessed as decrease in serum LDL level at 5 mg/kg relative to vehicle treated control; assay type: functional, Mesocricetus auratus; parameters: scale not given: the % may be the effect or the level left; method in brief: as §3
# [13] = target: T1, 3-hydroxy-3-methylglutaryl-coenzyme A reductase (Homo sapiens); assay: Inhibition of HMG-CoA reductase using HMG-CoA as substrate at 50 uM; method in brief: as §2
# [14] = system: Syrian golden hamster; assay: Antidyslipidemic activity in high fat diet-fed dyslipidemic syrian golden hamster model assessed as decrease in serum total cholesterol level at 5 mg/kg relative to vehicle treated control; assay type: functional, Mesocricetus auratus; parameters: scale not given: the % may be the effect or the level left; method in brief: as §3
# [15] = system: Syrian golden hamster; assay: Antidyslipidemic activity in high fat diet-fed dyslipidemic syrian golden hamster model assessed as increase in serum ratio of HDL/total cholesterol level at 25 mg/kg relative to vehicle treated control; assay type: functional, Mesocricetus auratus; method in brief: as §3
# [16] = target: T1, 3-hydroxy-3-methylglutaryl-coenzyme A reductase (Homo sapiens); assay: Inhibition of HMG-CoA reductase using HMG-CoA as substrate at 25 uM; method in brief: as §2
# [17] = system: Syrian golden hamster; assay: Antidyslipidemic activity in high fat diet-fed dyslipidemic syrian golden hamster model assessed as increase in serum ratio of HDL/total cholesterol level at 5 mg/kg relative to vehicle treated control; assay type: functional, Mesocricetus auratus; method in brief: as §3
# [18] = system: Syrian golden hamster; assay: Antidyslipidemic activity in high fat diet-fed dyslipidemic syrian golden hamster model assessed as decrease in serum LDL level at 25 mg/kg relative to vehicle treated control; assay type: functional, Mesocricetus auratus; parameters: scale not given: the % may be the effect or the level left; method in brief: as §3
# [19] = system: Syrian golden hamster; assay: Antidyslipidemic activity in high fat diet-fed dyslipidemic syrian golden hamster model assessed as decrease in serum total cholesterol level at 10 mg/kg relative to vehicle treated control; assay type: functional, Mesocricetus auratus; parameters: scale not given: the % may be the effect or the level left; method in brief: as §3
# [20] = system: Syrian golden hamster; assay: Antidyslipidemic activity in high fat diet-fed dyslipidemic syrian golden hamster model assessed as decrease in serum triglyceride level at 25 mg/kg relative to vehicle treated control; assay type: functional, Mesocricetus auratus; parameters: scale not given: the % may be the effect or the level left; method in brief: as §3
# [21] = system: Syrian golden hamster; assay: Antidyslipidemic activity in high fat diet-fed dyslipidemic syrian golden hamster model assessed as increase in serum ratio of HDL/total cholesterol level at 2.5 mg/kg relative to vehicle treated control; assay type: functional, Mesocricetus auratus; method in brief: as §3
# [22] = target: T1, 3-hydroxy-3-methylglutaryl-coenzyme A reductase (Homo sapiens); assay: Inhibition of HMG-CoA reductase using HMG-CoA as substrate at 10 uM; method in brief: as §2
# [23] = system: Syrian golden hamster; assay: Antidyslipidemic activity in high fat diet-fed dyslipidemic syrian golden hamster model assessed as decrease in serum LDL level at 2.5 mg/kg relative to vehicle treated control; assay type: functional, Mesocricetus auratus; parameters: scale not given: the % may be the effect or the level left; method in brief: as §3
# [24] = system: Syrian golden hamster; assay: Antidyslipidemic activity in high fat diet-fed dyslipidemic syrian golden hamster model assessed as decrease in serum LDL level at 10 mg/kg relative to vehicle treated control; assay type: functional, Mesocricetus auratus; parameters: scale not given: the % may be the effect or the level left; method in brief: as §3
# [25] = system: Syrian golden hamster; assay: Antidyslipidemic activity in high fat diet-fed dyslipidemic syrian golden hamster model assessed as decrease in serum triglyceride level at 2.5 mg/kg relative to vehicle treated control; assay type: functional, Mesocricetus auratus; parameters: scale not given: the % may be the effect or the level left; method in brief: as §3
# [26] = system: Syrian golden hamster; assay: Antidyslipidemic activity in high fat diet-fed dyslipidemic syrian golden hamster model assessed as decrease in serum triglyceride level at 5 mg/kg relative to vehicle treated control; assay type: functional, Mesocricetus auratus; parameters: scale not given: the % may be the effect or the level left; method in brief: as §3
# [27] = system: Syrian golden hamster; assay: Antidyslipidemic activity in high fat diet-fed dyslipidemic syrian golden hamster model assessed as decrease in serum total cholesterol level at 25 mg/kg relative to vehicle treated control; assay type: functional, Mesocricetus auratus; parameters: scale not given: the % may be the effect or the level left; method in brief: as §3
# [28] = system: Syrian golden hamster; assay: Antidyslipidemic activity in high fat diet-fed dyslipidemic syrian golden hamster model assessed as decrease in serum total cholesterol level at 2.5 mg/kg relative to vehicle treated control; assay type: functional, Mesocricetus auratus; parameters: scale not given: the % may be the effect or the level left; method in brief: as §3
# [29] = system: Syrian golden hamster; assay: Antidyslipidemic activity in high fat diet-fed dyslipidemic syrian golden hamster model assessed as decrease in serum HDL level at 10 mg/kg, po administered once daily for 7 days relative to vehicle treated control; assay type: functional, Mesocricetus auratus; parameters: scale not given: the % may be the effect or the level left
# Method in brief: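 Male Golden Syrian hamsters (12 weeks, 110 ± 10 g) fed high fat diet with fructose daily days 1–10; dosed orally once daily days 4–10 in 0.1% gum acacia vehicle, eight per group. Blood drawn from retro-orbital plexus into EDTA after last dose; plasma HDL-C by enzymatic auto-analyzer. Reported as % change versus vehicle-treated HFD group; t-test/ANOVA, p < 0.05.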
smiles,measurement,setting,value
Cc1cc(=O)oc2c3c(ccc12)C(=O)/C(=C/NC12CC4CC(CC(C4)C1)C2)C=C3C=O,Activity,[1],48%
same,Activity,[2],1%
same,Activity,[3],93%
same,Activity,[4],0.99 mM
same,Activity,[5],48%
same,Activity,[6],Non-toxic
same,Activity,[7],59%
Cc1cc(=O)oc2c3c(ccc12)C(=O)/C(=C/NC1CCCCC1)C=C3C=O,Activity,[1],62%
same,Activity,[2],1%
same,Activity,[3],17%
same,Activity,[4],0.3 mM
same,Activity,[5],14%
same,Activity,[6],Non-toxic
same,Activity,[7],10%
COc1ccc(CN/C=C2\C=C(C=O)c3c(ccc4c(C)cc(=O)oc34)C2=O)cc1,inhibition,[8],26.1%
same,inhibition,[9],63.8%
same,Activity,[1],70%
same,Activity,[2],1%
same,Activity,[10],71%
same,Activity,[11],58%
same,Activity,[12],8%
same,inhibition,[13],50.1%
same,Activity,[14],18%
same,Activity,[15],86%
same,Activity,[3],80%
same,inhibition,[16],40.3%
same,Activity,[17],26%
same,Activity,[18],19%
same,Activity,[19],39%
same,Activity,[4],1.36 mM
same,Activity,[20],61%
same,Activity,[21],18%
same,inhibition,[22],34.2%
same,Activity,[23],3%
same,Activity,[24],14%
same,Activity,[25],35%
same,Activity,[26],38%
same,Activity,[5],47%
same,Activity,[6],Non-toxic
same,Activity,[7],54%
same,Activity,[27],45%
same,Activity,[28],19%
CC(C)c1c(C(=O)Nc2ccccc2)c(-c2ccccc2)c(-c2ccc(F)cc2)n1CC[C@@H](O)C[C@@H](O)CC(=O)O [ATORVASTATIN],Activity,[1],67%
same,Activity,[2],2%
same,Activity,[3],83%
same,Activity,[5],25%
same,Activity,[7],23%
Cc1cc(=O)oc2c3c(ccc12)C(=O)/C(=C/NCC(C)(C)CO)C=C3C=O,Activity,[1],49%
same,Activity,[2],1%
same,Activity,[3],61%
same,Activity,[4],1.9 mM
same,Activity,[5],36%
same,Activity,[6],Non-toxic
same,Activity,[7],36%
Cc1cc(=O)oc2c3c(ccc12)C(=O)/C(=C/NCCBr)C=C3C=O,Activity,[1],40%
same,Activity,[29],1%
same,Activity,[3],15%
same,Activity,[4],0.1 mM
same,Activity,[5],13%
same,Activity,[6],Non-toxic
same,Activity,[7],10%
O=C1O[C@H]([C@@H](O)CO)C(O)=C1O,Activity,[4],3.13 mM
